Data reported in ChEMBL document CHEMBL4350961, “Discovery of Pyrrolo[3,2- d]pyrimidin-4-one Derivatives as a New Class of Potent and Cell-Active Inhibitors of P300/CBP-Associated Factor Bromodomain” (J Med Chem, 2019).
Calls of active or inactive are those of the source. No cut-off for these calls is given here.

Legend:
[1] = biological target: Dual specificity tyrosine-phosphorylation-regulated kinase 3 (Homo sapiens) (UniProt O43781); assay: Inhibition of recombinant full-length human DYRK3 at 10 uM using RRRFRPASPLRGPPK as substrate measured after 40 mins in presence of [gamma33P]ATP by scintillation counting method
[2] = biological target: Mitogen-activated protein kinase 12 (Homo sapiens) (UniProt P53778); assay: Inhibition of recombinant full-length human SAPK3 at 10 uM using myelin basic protein as substrate measured after 40 mins in presence of [gamma33P]ATP by scintillation counting method
[3] = system: PI3-kinase p110-alpha/p85-alpha (Homo sapiens), P27986+P42336 [H1047R]; assay: Inhibition of recombinant full-length human PI3K p110alpha/p85alpha H1047R mutant at 10 uM using phosphatidylinositol-4, 5-bisphosphate as substrate measured after 40 mins by fluorescence assay; assay type: protein-complex assay
[4] = biological target: Mitogen-activated protein kinase kinase kinase 11 (Homo sapiens) (UniProt Q16584); assay: Inhibition of human MLK3 at 10 uM by radiometric method
How it was run: (§1)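 Kinase panel of 422 kinases screened by Eurofins KinaseProfiler at a single test-compound concentration of 10 µM.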

Homo sapiens [5] = species on record: Homo sapiens; assay: Inhibition of recombinant human ARAF Y301D/ Y302D mutant (273 to end residues) at 10 uM using myelin basic protein as substrate measured after 40 mins in presence of [gamma33P]ATP by scintillation counting method
[6] = biological target: Serine/threonine-protein kinase WNK2 (Homo sapiens) (UniProt Q9Y3S1); assay: Inhibition of human WNK2 (166 to 489 residues) using myelin basic protein as substrate measured after 40 mins in presence of [gamma33P]ATP by scintillation counting method
[7] = biological target: Protein kinase C delta type (Homo sapiens) (UniProt Q05655); assay: Inhibition of recombinant human PKCdelta (2 to end residues) at 10 uM using ERMRPRKRQGSVRRRV as substrate measured after 40 mins in presence of [gamma33P]ATP by scintillation counting method
Chain of Protein kinase C delta type (Homo sapiens) (Q05655 whole entry, looked up): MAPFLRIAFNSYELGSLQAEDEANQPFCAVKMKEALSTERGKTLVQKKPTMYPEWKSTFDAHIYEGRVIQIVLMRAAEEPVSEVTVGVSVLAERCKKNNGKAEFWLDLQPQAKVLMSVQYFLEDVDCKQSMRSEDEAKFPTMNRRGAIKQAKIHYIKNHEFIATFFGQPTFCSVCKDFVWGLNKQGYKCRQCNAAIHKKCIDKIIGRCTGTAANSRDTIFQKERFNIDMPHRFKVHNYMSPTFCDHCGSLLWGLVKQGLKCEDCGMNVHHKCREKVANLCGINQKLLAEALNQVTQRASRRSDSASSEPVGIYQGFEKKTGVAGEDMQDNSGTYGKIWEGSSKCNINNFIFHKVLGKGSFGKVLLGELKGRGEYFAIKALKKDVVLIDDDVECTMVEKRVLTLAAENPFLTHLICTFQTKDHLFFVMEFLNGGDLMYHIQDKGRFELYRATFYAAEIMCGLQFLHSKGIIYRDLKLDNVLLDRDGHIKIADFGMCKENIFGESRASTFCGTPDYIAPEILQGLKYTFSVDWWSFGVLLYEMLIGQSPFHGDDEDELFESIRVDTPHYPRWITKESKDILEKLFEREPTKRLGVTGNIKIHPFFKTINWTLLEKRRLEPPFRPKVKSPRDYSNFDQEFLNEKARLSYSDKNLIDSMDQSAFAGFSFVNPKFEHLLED

[8] = biological target: CDK2/Cyclin A2 (Homo sapiens) (UniProt P24941+P20248); assay: Inhibition of recombinant full-length human CDK2/cyclinA at 10 uM using histone H1 as substrate measured after 40 mins in presence of [gamma33P]ATP by scintillation counting method; assay type: protein-complex assay
[9] = biological target: Mitogen-activated protein kinase kinase kinase 20 (Homo sapiens) (UniProt Q9NYL2); assay: Inhibition of recombinant full-length human ZAK at 10 uM using MBP as substrate measured after 40 mins in presence of [gamma33P]ATP by scintillation counting method
Chain of Mitogen-activated protein kinase kinase kinase 20 (Homo sapiens) (Q9NYL2 2-800 limits assumed): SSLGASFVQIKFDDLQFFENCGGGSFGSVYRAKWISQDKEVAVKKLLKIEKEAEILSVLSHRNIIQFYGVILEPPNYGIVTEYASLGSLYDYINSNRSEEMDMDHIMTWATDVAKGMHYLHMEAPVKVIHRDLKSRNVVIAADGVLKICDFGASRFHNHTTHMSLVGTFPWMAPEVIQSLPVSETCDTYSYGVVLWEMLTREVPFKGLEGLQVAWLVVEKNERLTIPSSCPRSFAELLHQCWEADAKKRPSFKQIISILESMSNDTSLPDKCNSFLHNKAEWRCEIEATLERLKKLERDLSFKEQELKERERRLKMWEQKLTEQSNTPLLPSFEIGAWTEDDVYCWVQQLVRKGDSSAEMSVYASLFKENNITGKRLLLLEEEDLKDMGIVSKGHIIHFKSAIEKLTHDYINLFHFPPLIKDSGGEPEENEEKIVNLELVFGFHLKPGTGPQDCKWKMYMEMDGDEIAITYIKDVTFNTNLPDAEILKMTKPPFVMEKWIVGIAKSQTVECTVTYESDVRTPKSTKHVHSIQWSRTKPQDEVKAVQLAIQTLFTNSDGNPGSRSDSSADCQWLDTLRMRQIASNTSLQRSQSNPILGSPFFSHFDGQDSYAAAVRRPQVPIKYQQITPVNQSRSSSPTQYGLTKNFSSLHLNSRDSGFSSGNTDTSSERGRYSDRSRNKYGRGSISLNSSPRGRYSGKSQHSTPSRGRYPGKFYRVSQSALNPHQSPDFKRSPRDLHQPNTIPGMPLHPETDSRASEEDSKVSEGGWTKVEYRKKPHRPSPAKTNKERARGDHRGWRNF

[10] = Unbound fraction in Sprague-Dawley rat plasma at 1 uM measured after 16 hrs by equilibrium dialysis-based LC-MS/MS analysis; assay type: ADME, cell-free
[11] = biological target: Serine/threonine-protein kinase MARK2 (Homo sapiens) (UniProt Q7KZI7); assay: Inhibition of recombinant full-length human PAR1Balpha at 10 uM using KKKVSRSGLYRSPSMPENLNRPR as substrate measured after 40 mins in presence of [gamma33P]ATP by scintillation counting method
Chain of Serine/threonine-protein kinase MARK2 (Homo sapiens) (Q7KZI7 whole entry, the tested form may be a part): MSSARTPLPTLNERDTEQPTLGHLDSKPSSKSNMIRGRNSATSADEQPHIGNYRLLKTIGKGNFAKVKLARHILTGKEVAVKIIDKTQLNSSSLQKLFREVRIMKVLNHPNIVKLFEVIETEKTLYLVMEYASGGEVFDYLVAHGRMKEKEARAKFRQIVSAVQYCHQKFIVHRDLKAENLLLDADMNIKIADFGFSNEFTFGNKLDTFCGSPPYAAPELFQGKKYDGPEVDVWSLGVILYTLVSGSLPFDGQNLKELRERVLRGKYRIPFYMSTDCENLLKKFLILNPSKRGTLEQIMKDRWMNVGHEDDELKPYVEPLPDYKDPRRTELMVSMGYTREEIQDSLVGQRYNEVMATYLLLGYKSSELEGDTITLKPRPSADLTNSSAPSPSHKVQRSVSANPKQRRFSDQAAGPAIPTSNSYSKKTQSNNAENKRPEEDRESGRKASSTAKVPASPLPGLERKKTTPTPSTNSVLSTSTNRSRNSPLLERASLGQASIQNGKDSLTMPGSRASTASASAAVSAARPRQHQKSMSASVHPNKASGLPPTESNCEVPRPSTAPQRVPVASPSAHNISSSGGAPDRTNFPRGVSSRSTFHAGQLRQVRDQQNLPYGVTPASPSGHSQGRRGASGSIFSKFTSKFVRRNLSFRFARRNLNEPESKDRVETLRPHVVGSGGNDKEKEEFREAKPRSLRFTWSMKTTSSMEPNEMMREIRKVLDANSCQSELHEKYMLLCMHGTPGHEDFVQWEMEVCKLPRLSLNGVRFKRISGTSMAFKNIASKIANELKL

[12] = system: Fibroblast growth factor receptor 2 (Homo sapiens), P21802 [N549H]; assay: Inhibition of recombinant human FGFR2 N549H mutant (456 to 770 residues) at 10 uM using GGEEEEYFELVKKKK as substrate measured after 40 mins in presence of [gamma33P]ATP by scintillation counting method
[13] = biological target: CDK3/Cyclin E (Homo sapiens) (UniProt P24864+Q00526); assay: Inhibition of recombinant full-length human CDK3/cyclinE at 10 uM using histone H1 as substrate measured after 40 mins in presence of [gamma33P]ATP by scintillation counting method; assay type: protein-complex assay
Mus musculus = species on record: Mus musculus; assay: Inhibition of full-length recombinant mouse BLK V421E mutant at 10 uM using poly(Glu, Tyr) 4:1 as substrate measured after 40 mins in presence of [gamma33P]ATP by scintillation counting method; how it was run: as §1
[14] = biological target: Inhibitor of nuclear factor kappa-B kinase subunit epsilon (Homo sapiens) (UniProt Q14164); assay: Inhibition of recombinant full-length human IKKepsilon at 10 uM using casein as substrate measured after 40 mins in presence of [gamma33P]ATP by scintillation counting method
[15] = biological target: Serine/threonine-protein kinase ULK2 (Homo sapiens) (UniProt Q8IYT8); assay: Inhibition of human ULK2 (1 to 306 residues) using casein as substrate measured after 40 mins in presence of [gamma33P]ATP by scintillation counting method
[16] = biological target: Rhodopsin kinase GRK1 (Homo sapiens) (UniProt Q15835); assay: Inhibition of recombinant full-length human GRK1 at 10 uM using KKKKERLLDDRHDSGLDSMKDEE as substrate measured after 40 mins in presence of [gamma33P]ATP by scintillation counting method
[17] = biological target: Phosphatidylinositol 4-phosphate 5-kinase type-1 gamma (Homo sapiens) (UniProt O60331); assay: Inhibition of recombinant full-length human PIP5K1gamma at 10 uM using phosphatidylinositol 4-phosphate as substrate measured after 40 mins by HTRF assay
Chain of Phosphatidylinositol 4-phosphate 5-kinase type-1 gamma (Homo sapiens) (O60331 whole entry): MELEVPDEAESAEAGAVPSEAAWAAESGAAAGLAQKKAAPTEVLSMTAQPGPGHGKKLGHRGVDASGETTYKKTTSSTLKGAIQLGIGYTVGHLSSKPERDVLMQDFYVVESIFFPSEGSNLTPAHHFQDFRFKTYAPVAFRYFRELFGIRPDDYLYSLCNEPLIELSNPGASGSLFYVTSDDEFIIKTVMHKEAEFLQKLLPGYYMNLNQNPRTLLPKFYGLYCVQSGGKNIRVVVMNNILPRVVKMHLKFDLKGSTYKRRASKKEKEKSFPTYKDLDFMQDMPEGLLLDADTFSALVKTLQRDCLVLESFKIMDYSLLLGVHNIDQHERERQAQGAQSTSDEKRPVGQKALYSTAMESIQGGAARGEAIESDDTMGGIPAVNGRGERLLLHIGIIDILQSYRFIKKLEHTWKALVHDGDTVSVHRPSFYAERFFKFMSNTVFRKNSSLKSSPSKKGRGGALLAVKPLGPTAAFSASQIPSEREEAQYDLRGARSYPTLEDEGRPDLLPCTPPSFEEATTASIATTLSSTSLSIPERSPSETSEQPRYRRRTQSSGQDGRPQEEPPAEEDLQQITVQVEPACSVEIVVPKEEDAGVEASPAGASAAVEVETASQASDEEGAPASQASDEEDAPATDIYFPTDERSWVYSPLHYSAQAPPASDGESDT

Homo sapiens [18] = species on record: Homo sapiens; assay: Inhibition of recombinant human Flt4 V1128L/H1146R mutant (800 to end residues) at 10 uM using GGEEEEYFELVKKKK as substrate measured after 40 mins in presence of [gamma33P]ATP by scintillation counting method
[19] = biological target: Epidermal growth factor receptor (Homo sapiens) (UniProt P00533); assay: Inhibition of recombinant human EGFR (696 to end residues) at 10 uM using poly(Glu, Tyr) 4:1 as substrate measured after 40 mins in presence of [gamma33P]ATP by scintillation counting method
[20] = biological target: Mitogen-activated protein kinase kinase kinase 10 (Homo sapiens) (UniProt Q02779); assay: Inhibition of recombinant human MLK2 (1 to 449 residues) at 10 uM using myelin basic protein as substrate measured after 40 mins in presence of [gamma33P]ATP by scintillation counting method
Chain of Mitogen-activated protein kinase kinase kinase 10 (Homo sapiens) (Q02779 whole entry, looked up, the tested form may be a part): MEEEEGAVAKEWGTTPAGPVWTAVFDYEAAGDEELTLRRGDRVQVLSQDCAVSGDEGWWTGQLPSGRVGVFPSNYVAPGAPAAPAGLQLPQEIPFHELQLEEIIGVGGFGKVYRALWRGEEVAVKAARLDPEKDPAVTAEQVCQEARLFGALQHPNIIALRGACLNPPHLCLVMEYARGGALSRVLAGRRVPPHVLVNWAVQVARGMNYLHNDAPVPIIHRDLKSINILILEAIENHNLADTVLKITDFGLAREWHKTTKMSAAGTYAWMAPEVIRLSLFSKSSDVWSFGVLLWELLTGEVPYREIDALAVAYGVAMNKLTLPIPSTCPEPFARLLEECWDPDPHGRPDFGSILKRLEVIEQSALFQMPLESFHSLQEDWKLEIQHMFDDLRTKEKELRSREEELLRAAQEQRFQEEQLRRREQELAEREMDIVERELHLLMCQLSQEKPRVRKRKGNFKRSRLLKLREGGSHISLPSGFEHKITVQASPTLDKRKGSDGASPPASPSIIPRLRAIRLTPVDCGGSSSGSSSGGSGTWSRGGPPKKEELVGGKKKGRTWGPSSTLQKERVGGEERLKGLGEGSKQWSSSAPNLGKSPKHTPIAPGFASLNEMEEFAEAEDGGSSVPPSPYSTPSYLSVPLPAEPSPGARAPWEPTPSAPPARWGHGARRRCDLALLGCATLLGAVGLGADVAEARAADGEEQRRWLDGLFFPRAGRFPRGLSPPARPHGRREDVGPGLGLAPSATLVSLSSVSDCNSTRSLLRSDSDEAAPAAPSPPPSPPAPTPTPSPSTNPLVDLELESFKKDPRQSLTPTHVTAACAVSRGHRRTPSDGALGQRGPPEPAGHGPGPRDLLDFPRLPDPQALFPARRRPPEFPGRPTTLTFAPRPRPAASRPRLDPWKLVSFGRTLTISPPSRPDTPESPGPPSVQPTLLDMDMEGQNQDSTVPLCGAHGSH

[21] = biological target: Tyrosine-protein kinase CSK (Homo sapiens) (UniProt P41240); assay: Inhibition of full-length recombinant human CSK at 10 uM using poly(Glu, Tyr) 4:1 as substrate measured after 40 mins in presence of [gamma33P]ATP by scintillation counting method; how it was run: as §1
Chain of Tyrosine-protein kinase CSK (Homo sapiens) (P41240 2-450 limits assumed): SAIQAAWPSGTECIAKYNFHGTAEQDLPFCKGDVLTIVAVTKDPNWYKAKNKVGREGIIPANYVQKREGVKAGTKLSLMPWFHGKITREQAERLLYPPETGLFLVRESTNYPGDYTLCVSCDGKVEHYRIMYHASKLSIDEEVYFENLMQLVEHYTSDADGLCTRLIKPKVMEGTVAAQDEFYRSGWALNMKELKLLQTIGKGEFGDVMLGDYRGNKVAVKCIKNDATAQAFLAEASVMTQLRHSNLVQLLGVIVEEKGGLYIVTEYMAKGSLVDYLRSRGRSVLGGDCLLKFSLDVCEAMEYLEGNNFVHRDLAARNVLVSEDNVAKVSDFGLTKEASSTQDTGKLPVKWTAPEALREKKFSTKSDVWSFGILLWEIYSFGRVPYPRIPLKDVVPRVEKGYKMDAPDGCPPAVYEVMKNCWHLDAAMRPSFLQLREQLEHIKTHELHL

[22] = biological target: Ribosomal protein S6 kinase alpha-4 (Homo sapiens) (UniProt O75676); assay: Inhibition of recombinant human MSK2 (2 to end residues) at 10 uM using GRPRTSSFAEGKK as substrate measured after 40 mins in presence of [gamma33P]ATP by scintillation counting method
Homo sapiens [23] = species on record: Homo sapiens; assay: Inhibition of recombinant human PRAK R291E mutant at 10 uM using KKLRRTLSVA as substrate measured after 40 mins in presence of [gamma33P]ATP by scintillation counting method
[24] = biological target: Serine/threonine-protein kinase Nek11 (Homo sapiens) (UniProt Q8NG66); assay: Inhibition of recombinant full-length human NEK11 at 10 uM using myelin basic protein as substrate measured after 40 mins in presence of [gamma33P]ATP by scintillation counting method
Chain of Serine/threonine-protein kinase Nek11 (Homo sapiens) (Q8NG66 whole entry): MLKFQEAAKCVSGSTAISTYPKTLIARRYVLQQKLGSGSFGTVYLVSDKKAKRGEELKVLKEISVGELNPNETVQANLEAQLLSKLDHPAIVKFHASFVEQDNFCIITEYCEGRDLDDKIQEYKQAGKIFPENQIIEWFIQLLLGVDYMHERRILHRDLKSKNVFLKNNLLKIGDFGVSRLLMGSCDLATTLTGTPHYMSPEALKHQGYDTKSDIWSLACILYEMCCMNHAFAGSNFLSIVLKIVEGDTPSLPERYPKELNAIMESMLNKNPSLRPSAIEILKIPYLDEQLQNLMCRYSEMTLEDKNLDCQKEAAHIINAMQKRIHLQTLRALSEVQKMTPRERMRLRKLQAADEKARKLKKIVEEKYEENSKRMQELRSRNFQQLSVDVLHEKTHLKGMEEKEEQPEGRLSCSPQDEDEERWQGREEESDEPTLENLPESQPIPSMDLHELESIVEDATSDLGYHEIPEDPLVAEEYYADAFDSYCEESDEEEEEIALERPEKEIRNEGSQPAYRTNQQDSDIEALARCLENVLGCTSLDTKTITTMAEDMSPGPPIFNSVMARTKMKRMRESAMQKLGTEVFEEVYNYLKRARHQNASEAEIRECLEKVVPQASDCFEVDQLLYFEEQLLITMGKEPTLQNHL

In the case of `CN1C[C@H](Nc2nc3cc[nH]c3c(=O)n2C)C[C@H](c2ccc3c(c2)OCCO3)C1`, the inhibition [1] is reported as “inactive”, the inhibition [2] is reported as “inactive” and the inhibition [3] is reported as “inactive”. The inhibition [4] was “inactive”, the inhibition (Homo sapiens [5]) was “inactive” and the inhibition [6] was “inactive”. The inhibition [7] was “inactive”, the inhibition [8] was “inactive” and the inhibition [9] was “inactive”. For the same compound, the fraction unbound at 16 h, 1 µM [10] was 0.058, the inhibition [11] was “inactive” and the inhibition [12] was “inactive”. The inhibition [13] was “inactive”, the inhibition (Mus musculus) was “inactive” and the inhibition [14] was “inactive”. The inhibition [15] was “inactive”, the inhibition [16] was “inactive” and the inhibition [17] was “inactive”. For the same compound, the inhibition (Homo sapiens [18]) was “inactive”, the inhibition [19] was “inactive” and the inhibition [20] was “inactive”. For the same compound, the inhibition [21] was “inactive”, the inhibition [22] was “inactive” and the inhibition (Homo sapiens [23]) was “inactive”. The inhibition [24] was “inactive”.
